pIC50: −log10 of the molar value. In brackets after ≈: the same amount, converted by molar mass. Activity calls are given as the source filed them. No cut-off for these calls is given here.
System: not listed separately
Experiment: Inhibition of firefly luciferase activity using ATP as substrate preincubated followed by substrate addition and measured after 15 mins by firefly luciferase reporter gene assay
Parameters: species or system Photinus pyralis
Conditions: not given
How it was run: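 Biochemical counter-screen measuring direct inhibition of recombinant firefly luciferase enzyme activity, used to flag interference in the H2K reporter assay.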

SMILES	IC50
CCP(=O)(OC)c1ccc2nc(-c3ccc(F)cc3C(F)F)oc2c1 (centres undefined)	Not Active
CCP(=O)(OC)c1ccc2oc(-c3ccc(F)cc3C(F)F)nc2c1 (centres undefined)	Not Active
CCP(=O)(OC)c1ccc2nc(-c3ccccc3C(F)F)oc2c1 (centres undefined)	Not Active
CCP(=O)(OC)c1ccc2oc(-c3cncc(C(F)F)c3)nc2c1 (centres undefined)	Not Active
CCP(=O)(OC)c1ccc2nc(-c3cncc(C(F)F)c3)oc2c1 (centres undefined)	Not Active
CCP(=O)(OC)c1ccc2oc(-c3ccccc3OC(F)F)nc2c1 (centres undefined)	Not Active
CCP(=O)(OC)c1ccc2oc(-c3ccc(C(F)F)cc3)nc2c1 (centres undefined)	Not Active
CCP(=O)(OC)c1ccc2nc(-c3ccc(C(F)F)cc3)oc2c1 (centres undefined)	Not Active

More lines, now with the values ahead:

IC50	SMILES
Not Active	CCP(=O)(OC)c1ccc2oc(-c3ccnc(C(F)(F)F)c3)nc2c1 (centres undefined)
Not Active	CCP(=O)(OC)c1ccc2nc(-c3cccnc3C(F)(F)F)oc2c1 (centres undefined)
Not Active	CCP(=O)(OC)c1ccc2nc(-c3cncc(C(F)(F)F)c3)oc2c1 (centres undefined)
Not Active	CCP(=O)(OC)c1ccc2oc(-c3cccnc3C(F)(F)F)nc2c1 (centres undefined)

System: not listed separately
Experiment: Lipophilicity, log D of the compound at pH 7.4
Conditions: buffer

SMILES	logD
CCP(=O)(OC)c1ccc2nc(-c3ccc(F)cc3C(F)F)oc2c1 (centres undefined)	3.59
CCP(=O)(OC)c1ccc2oc(-c3ccc(F)cc3C(F)F)nc2c1 (centres undefined)	3.4
CCP(=O)(OC)c1ccc2nc(-c3ccccc3C(F)F)oc2c1 (centres undefined)	3.33
CCP(=O)(OC)c1ccc2oc(-c3cncc(C(F)F)c3)nc2c1 (centres undefined)	1.86
CCP(=O)(OC)c1ccc2nc(-c3cncc(C(F)F)c3)oc2c1 (centres undefined)	2.08
CCP(=O)(OC)c1ccc2oc(-c3ccccc3OC(F)F)nc2c1 (centres undefined)	2.45
CCP(=O)(OC)c1ccc2oc(-c3ccc(C(F)F)cc3)nc2c1 (centres undefined)	3.06
CCP(=O)(OC)c1ccc2nc(-c3ccc(C(F)F)cc3)oc2c1 (centres undefined)	2.98

The remaining lines, values ahead:

logD	SMILES
1.98	CCP(=O)(OC)c1ccc2nc(-c3cccnc3C(F)(F)F)oc2c1 (centres undefined)
2.41	CCP(=O)(OC)c1ccc2nc(-c3cncc(C(F)(F)F)c3)oc2c1 (centres undefined)
2.2	CCP(=O)(OC)c1ccc2oc(-c3cccnc3C(F)(F)F)nc2c1 (centres undefined)

System: not listed separately
Experiment: Kinetic aqueous solubility of the compound
Conditions: not given

SMILES	solubility kinetic [µM]
CCP(=O)(OC)c1ccc2nc(-c3ccc(F)cc3C(F)F)oc2c1 (centres undefined)	469 (≈ 173 µg/mL)
CCP(=O)(OC)c1ccc2oc(-c3ccc(F)cc3C(F)F)nc2c1 (centres undefined)	518 (≈ 191 µg/mL)
CCP(=O)(OC)c1ccc2nc(-c3ccccc3C(F)F)oc2c1 (centres undefined)	446 (≈ 157 µg/mL)
CCP(=O)(OC)c1ccc2oc(-c3cncc(C(F)F)c3)nc2c1 (centres undefined)	440 (≈ 155 µg/mL)
CCP(=O)(OC)c1ccc2nc(-c3cncc(C(F)F)c3)oc2c1 (centres undefined)	487 (≈ 172 µg/mL)
CCP(=O)(OC)c1ccc2oc(-c3ccccc3OC(F)F)nc2c1 (centres undefined)	366 (≈ 134 µg/mL)
CCP(=O)(OC)c1ccc2oc(-c3ccc(C(F)F)cc3)nc2c1 (centres undefined)	530 (≈ 186 µg/mL)
CCP(=O)(OC)c1ccc2nc(-c3ccc(C(F)F)cc3)oc2c1 (centres undefined)	556 (≈ 195 µg/mL)

Now from value to compound:

solubility kinetic [µM]	SMILES
699 (≈ 259 µg/mL)	CCP(=O)(OC)c1ccc2nc(-c3cccnc3C(F)(F)F)oc2c1 (centres undefined)
603 (≈ 223 µg/mL)	CCP(=O)(OC)c1ccc2nc(-c3cncc(C(F)(F)F)c3)oc2c1 (centres undefined)
854 (≈ 316 µg/mL)	CCP(=O)(OC)c1ccc2oc(-c3cccnc3C(F)(F)F)nc2c1 (centres undefined)

System: not listed separately
Experiment: Protein binding in mouse plasma
Conditions: not given

SMILES	fraction unbound
CCP(=O)(OC)c1ccc2nc(-c3ccc(F)cc3C(F)F)oc2c1 (centres undefined)	0.03
CCP(=O)(OC)c1ccc2oc(-c3ccc(F)cc3C(F)F)nc2c1 (centres undefined)	0.03
CCP(=O)(OC)c1ccc2nc(-c3ccccc3C(F)F)oc2c1 (centres undefined)	0.03
CCP(=O)(OC)c1ccc2oc(-c3cncc(C(F)F)c3)nc2c1 (centres undefined)	0.26
CCP(=O)(OC)c1ccc2nc(-c3cncc(C(F)F)c3)oc2c1 (centres undefined)	0.23
CCP(=O)(OC)c1ccc2oc(-c3ccccc3OC(F)F)nc2c1 (centres undefined)	0.03
CCP(=O)(OC)c1ccc2oc(-c3ccc(C(F)F)cc3)nc2c1 (centres undefined)	0.02
CCP(=O)(OC)c1ccc2nc(-c3ccc(C(F)F)cc3)oc2c1 (centres undefined)	0.04

More lines, now with the values ahead:

fraction unbound	SMILES
0.24	CCP(=O)(OC)c1ccc2nc(-c3cccnc3C(F)(F)F)oc2c1 (centres undefined)
0.2	CCP(=O)(OC)c1ccc2nc(-c3cncc(C(F)(F)F)c3)oc2c1 (centres undefined)
0.11	CCP(=O)(OC)c1ccc2oc(-c3cccnc3C(F)(F)F)nc2c1 (centres undefined)

System: not listed separately
Experiment: Apparent permeability across apical to basolateral side in human Caco2 cells
Conditions: Caco-2

Papp A→B [nm/s]	SMILES
123	CCP(=O)(OC)c1ccc2nc(-c3ccc(F)cc3C(F)F)oc2c1 (centres undefined)
123	CCP(=O)(OC)c1ccc2oc(-c3ccnc(C(F)(F)F)c3)nc2c1 (centres undefined)
188	CCP(=O)(OC)c1ccc2oc(-c3ccccc3OC(F)F)nc2c1 (centres undefined)

System: not listed separately
Experiment: Apparent permeability across basolateral to apical side in human Caco2 cells
Conditions: Caco-2

Papp B→A [nm/s]	SMILES
115	CCP(=O)(OC)c1ccc2nc(-c3ccc(F)cc3C(F)F)oc2c1 (centres undefined)
110	CCP(=O)(OC)c1ccc2oc(-c3ccnc(C(F)(F)F)c3)nc2c1 (centres undefined)
157	CCP(=O)(OC)c1ccc2oc(-c3ccccc3OC(F)F)nc2c1 (centres undefined)

System: not listed separately
Experiment: Intrinsic clearance in mouse hepatocyte
Conditions: hepatocytes

CLH [µL/min/10^6 cells]	SMILES
> 250	CCP(=O)(OC)c1ccc2nc(-c3ccccc3C(F)F)oc2c1 (centres undefined)

System: not listed separately
Experiment: Half life in mouse hepatocyte
Conditions: hepatocytes

SMILES	half-life [min]
CCP(=O)(OC)c1ccc2nc(-c3ccc(F)cc3C(F)F)oc2c1 (centres undefined)	38
CCP(=O)(OC)c1ccc2oc(-c3ccc(F)cc3C(F)F)nc2c1 (centres undefined)	13
CCP(=O)(OC)c1ccc2nc(-c3ccccc3C(F)F)oc2c1 (centres undefined)	< 3
CCP(=O)(OC)c1ccc2oc(-c3cncc(C(F)F)c3)nc2c1 (centres undefined)	> 240
CCP(=O)(OC)c1ccc2nc(-c3cncc(C(F)F)c3)oc2c1 (centres undefined)	> 240
CCP(=O)(OC)c1ccc2oc(-c3ccccc3OC(F)F)nc2c1 (centres undefined)	< 3

Other lines, results leading:

half-life [min]	SMILES
> 240	CCP(=O)(OC)c1ccc2oc(-c3ccnc(C(F)(F)F)c3)nc2c1 (centres undefined)
5	CCP(=O)(OC)c1ccc2nc(-c3cccnc3C(F)(F)F)oc2c1 (centres undefined)
> 240	CCP(=O)(OC)c1ccc2nc(-c3cncc(C(F)(F)F)c3)oc2c1 (centres undefined)
4	CCP(=O)(OC)c1ccc2oc(-c3cccnc3C(F)(F)F)nc2c1 (centres undefined)

Species: Mus musculus
Experiment: Modulation activity of utrophin in dystrophic mouse muscle cells assessed increase in utrophin protein level by western blot analysis relative to control
Conditions: filed as modulator
How it was run: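 LUmdx dystrophic mouse muscle cells were treated with compound, and utrophin protein was quantified by Western blot. Values are fold increase in utrophin level.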

Activity	SMILES
Active	CCP(=O)(OC)c1ccc2nc(-c3ccc(C(F)F)cc3)oc2c1 (centres undefined)

System: HepG2
Experiment: Cytotoxicity against human HepG2 cells assessed as reduction in cell viability incubated for 40 hrs by cell titer glo assay
Assay type: ADME, cell-based
Conditions: HepG2, 40 h

SMILES	pIC50
CCP(=O)(OC)c1ccc2oc(-c3ccnc(C(F)(F)F)c3)nc2c1 (centres undefined)	3.70

Reference: ChEMBL document CHEMBL4725490, “Decreasing HepG2 Cytotoxicity by Lowering the Lipophilicity of Benzo[d]oxazolephosphinate Ester Utrophin Modulators” (ACS Med Chem Lett, 2020)
